In ChEMBL document CHEMBL4393661, “PRODRUGS FOR NITROREDUCTASE BASED CANCER THERAPY- 2: Novel amide/Ntr combinations targeting PC3 cancer cells” (Eur J Med Chem, 2019):

Key:
[1] = target: T1, Oxygen-insensitive NAD(P)H nitroreductase (Escherichia coli K-12, UniProt P38489); test: Substrate activity at Escherichia coli nitroreductase nfsB assessed as ratio of Kcat/Km up to 80 mM using NADH as cofactor relative to CB1954/NfsB; assay type: ADME
T1 sequence (P38489 whole entry): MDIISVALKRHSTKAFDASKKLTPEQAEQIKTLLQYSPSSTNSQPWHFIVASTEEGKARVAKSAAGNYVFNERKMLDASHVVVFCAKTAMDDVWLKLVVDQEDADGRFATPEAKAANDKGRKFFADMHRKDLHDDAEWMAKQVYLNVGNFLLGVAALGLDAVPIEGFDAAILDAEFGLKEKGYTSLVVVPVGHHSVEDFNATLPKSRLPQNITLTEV

Putative nitroreductase [2] = target: T2, Putative nitroreductase (Staphylococcus saprophyticus subsp. saprophyticus (strain ATCC 15305 / DSM20229 / NCIMB 8711 / NCTC 7292 / S-41), UniProt Q4A0P1); test: Substrate activity at Staphylococcus saprophyticus nitroreductase assessed as Kcat using NADPH as cofactor in presence of Tris-Cl buffer at pH 7.5 by spectrophotometric method; assay type: ADME
T2 sequence (Q4A0P1 whole entry): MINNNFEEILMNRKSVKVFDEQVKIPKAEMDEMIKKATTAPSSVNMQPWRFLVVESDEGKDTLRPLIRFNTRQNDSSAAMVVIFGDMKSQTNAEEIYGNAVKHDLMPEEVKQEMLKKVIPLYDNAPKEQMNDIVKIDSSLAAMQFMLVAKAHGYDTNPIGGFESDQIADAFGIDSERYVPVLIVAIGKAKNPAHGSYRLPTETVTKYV
Outline: (§1)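 Michaelis–Menten parameters for recombinant Ssap-NtrB were measured spectrophotometrically at 25 °C in 25 mM Tris-Cl buffer pH 7.5 containing 5% DMSO as cosolvent.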

[3] = target: T3, Staphylococcus saprophyticus nitroreductase (Staphylococcus saprophyticus subsp. saprophyticus (strain ATCC 15305 / DSM20229 / NCIMB 8711 / NCTC 7292 / S-41), UniProt Q4A0P1); test: Substrate activity at Staphylococcus saprophyticus nitroreductase assessed as Km using NADPH as cofactor in presence of Tris-Cl buffer at pH 7.5 by spectrophotometric method; assay type: ADME; outline: as §1
T3 sequence (Q4A0P1 whole entry): T2 sequence (Q4A0P1 whole entry)

[4] = target: T4, Escherichia coli nitroreductase nfsB (oxygen-insensitive NAD(P)H nitroreductase) (Escherichia coli K-12, UniProt P38489); test: Substrate activity at Escherichia coli nitroreductase nfsB assessed as Km using NADH as cofactor in Tris-Cl buffer at pH 7.5 by spectrophotometric method; assay type: ADME
T4 sequence (P38489 whole entry): T1 sequence (P38489 whole entry)

Putative nitroreductase [5] = target: T2, Putative nitroreductase; test: Substrate activity at Staphylococcus saprophyticus nitroreductase assessed as ratio of Kcat/Km using NADPH as cofactor in presence of Tris-Cl buffer at pH 7.5 by spectrophotometric method; assay type: ADME; outline: as §1
[6] = target: T1, Oxygen-insensitive NAD(P)H nitroreductase; test: Substrate activity at Escherichia coli nitroreductase nfsB assessed as ratio of Kcat/Km using NADH as cofactor in Tris-Cl buffer at pH 7.5 by spectrophotometric method; assay type: ADME
Putative nitroreductase [7] = target: T2, Putative nitroreductase; test: Prodrug conversion assessed Staphylococcus saprophyticus nitroreductase expressed in Escherichia coli-mediated PP (4-(hydroxyamino)phenyl)(piperidin-1-yl)methanone metabolite formation by measuring retention time in presence of FDH cofactor regeneration system at 100 uM by HPLC analysis; assay type: ADME
Outline: (§2)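 This was a coupled regeneration reaction: 100 µM substrate in Tris/Cl pH 7.5 with 5–15% DMSO, plus 100 µM NADH, 10 µM NAD+, 0.1 mg/mL BSA, 200 µM sodium formate, 30 µg/mL Ssap-NtrB and 30 µg/mL Candida methylica FDH, at 25 °C. Aliquots were taken over time, quenched 1:1 with cold acetonitrile and analysed by C18 HPLC using program II (20→80→20% ACN). Peak areas were read at 254 and 340 nm.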

Putative nitroreductase [8] = target: T2, Putative nitroreductase; test: Substrate activity at Staphylococcus saprophyticus nitroreductase expressed in Escherichia coli assessed as retention time in the presence of NADPH at 100 uM by HPLC analysis (0 to 5 mins at 20% ACN, 25 to 35 min at 80% ACN, 40 to 45 min at 20% ACN); assay type: ADME
[9] = Cytotoxicity against human Hep3B cells assessed as cell viability at 9 to 150 uM measured after 48 hrs by MTT assay relative to control; assay type: cell-based, Hep 3B2; settings: read-out: Activity
Outline: (§3)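 Hep3B and HUVEC cells were grown in high-glucose medium with 10% heat-inactivated FBS and 2 mM glutamine at 37 °C in 5% CO2. Cells were seeded at 5x10^4 per well and left 24 h to attach. They were then exposed for 48 h to 150, 75, 39, 19 and 9 µM, with 1% DMSO as vehicle control. Viability was read by MTT at 550 nm as (OD sample/OD control)×100.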

[10] = target: T3, Staphylococcus saprophyticus nitroreductase; test: Substrate activity at Staphylococcus saprophyticus nitroreductase expressed in Escherichia coli assessed as half life […] at 100 uM by HPLC analysis (0 to 5 mins at 20% ACN, 25 to 35 min at 80% ACN, 40 to 45 min at 20% ACN); assay type: ADME
PC-3 [11] = test: Cytotoxicity in human PC3 cells assessed as reduction in cell viability at 180 nM measured after 48 hrs by SRB assay; assay type: cell-based; settings: pc-3, 48 h, 0.18 µM
Outline: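 They were exposed for 48 h to prodrug alone at 180 nM final, without enzyme or NADH, with 25 mM Tris-HCl as vehicle control. Cells were fixed with 12.5% TCA for 1 h at 4 °C, stained with 0.4% SRB and read at 492 nm as % cell survival, in triplicate.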

Putative nitroreductase [12] = target: T2, Putative nitroreductase; test: Substrate activity at Staphylococcus saprophyticus nitroreductase expressed in Escherichia coli assessed as retention time […] at 100 uM by HPLC analysis (0 to 5 mins at 20 % ACN, 15 to 22 min at 80% ACN, 27-32 AT 20% ACN); assay type: ADME
[13] = Cytotoxicity against human PC3 cells assessed as cell viability at 9 to 150 uM measured after 48 hrs by MTT assay relative to control; assay type: cell-based, PC-3; settings: read-out: Activity
Outline: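 They were treated for 48 h at 9, 18, 39, 78 and 150 µM, with 1% DMSO as vehicle control. Viability was read by MTT at 550 nm.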

PC-3 [14] = test: Cytotoxicity against human PC3 cells assessed as reduction in cell viability measured after 48 hrs in presence of Staphylococcus saprophyticus nitroreductase and NADH by SRB assay; assay type: cell-based; settings: PC-3, 48 h
Outline: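 Prodrug at 180, 18 or 1.8 nM was premixed with Ssap-NtrB (31 µg/mL final) and NADH (600 µM final; 900 µM for CB1954) in 25 mM Tris-HCl pH 7.5, then added for 48 h under aerobic conditions. Cells were fixed with 12.5% TCA, stained with SRB and read at 492 nm, in triplicate.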

[15] = Cytotoxicity against human HUVEC cells assessed as cell viability at 9 to 150 uM measured after 48 hrs by MTT assay relative to control; assay type: cell-based; settings: read-out: Activity; outline: as §3
Putative nitroreductase [16] = target: T2, Putative nitroreductase; test: Prodrug conversion assessed Staphylococcus saprophyticus nitroreductase expressed in Escherichia coli-mediated PP (4-(hydroxyamino)phenyl)(piperidin-1-yl)methanone metabolite formation by measuring retention time of metabolite at 100 uM incubated for 15 mins by HPLC analysis; assay type: ADME; settings: 0.25 h
Outline: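 Recombinant Ssap-NtrB, Ni-column purified, was used at 2.5 µg/mL. Substrate at 100 µM was reacted with 200 µM NADH in 25 mM Tris/Cl pH 7.5 with 10% DMSO at 25 °C for 15 min. The reaction was stopped 1:1 with cold acetonitrile and run on C18 RP-HPLC at 1 mL/min with a 20–80% ACN gradient. Peaks were detected at 254 and 340 nm.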

[17] = Solubility of the compound in 15% DMSO; assay type: physicochemical
[18] = target: T3, Staphylococcus saprophyticus nitroreductase; test: Substrate activity at Staphylococcus saprophyticus nitroreductase expressed in Escherichia coli assessed as half life […] at 100 uM by HPLC analysis (0 to 5 mins at 20 % ACN, 15 to 22 min at 80% ACN, 27-32 AT 20% ACN); assay type: ADME
Putative nitroreductase [19] = target: T2, Putative nitroreductase; test: Prodrug conversion assessed Staphylococcus saprophyticus nitroreductase expressed in Escherichia coli-mediated (4-aminophenyl)(piperidin-1-yl)methanone metabolite formation by measuring retention time in presence of FDH cofactor regeneration system at 100 uM by HPLC analysis; assay type: ADME; outline: as §2
[20] = target: T3, Staphylococcus saprophyticus nitroreductase; test: Substrate activity at Staphylococcus saprophyticus nitroreductase expressed in Escherichia coli assessed as half life […] at 150 uM by HPLC analysis (0 to 5 mins at 20 % ACN, 15 to 22 min at 80% ACN, 27-32 AT 20% ACN); assay type: ADME
Putative nitroreductase [21] = target: T2, Putative nitroreductase; test: Substrate activity at Staphylococcus saprophyticus nitroreductase expressed in Escherichia coli assessed as retention time […] at 150 uM by HPLC analysis (0 to 5 mins at 20 % ACN, 15 to 22 min at 80% ACN, 27-32 AT 20% ACN); assay type: ADME
Putative nitroreductase [22] = target: T2, Putative nitroreductase; test: Substrate activity at Staphylococcus saprophyticus nitroreductase expressed in Escherichia coli assessed as retention time in the presence of NADPH at 111 uM by HPLC analysis (0 to 5 mins at 20% ACN, 25 to 35 min at 80% ACN, 40 to 45 min at 20% ACN); assay type: ADME
Putative nitroreductase [23] = target: T2, Putative nitroreductase; test: Substrate activity at Staphylococcus saprophyticus nitroreductase expressed in Escherichia coli assessed as retention time […] at 111 uM by HPLC analysis (0 to 5 mins at 20 % ACN, 15 to 22 min at 80% ACN, 27-32 AT 20% ACN); assay type: ADME
Hep 3B2 = test: Cytotoxicity against human Hep3B cells assessed as reduction in cell viability measured after 48 hrs by MTT assay; assay type: cell-based; outline: as §3
[24] = target: T3, Staphylococcus saprophyticus nitroreductase; test: Substrate activity at Staphylococcus saprophyticus nitroreductase expressed in Escherichia coli assessed as half life in the presence of NADPH at 111 uM by HPLC analysis (0 to 5 mins at 20% ACN, 25 to 35 min at 80% ACN, 40 to 45 min at 20% ACN); assay type: ADME

Row | SMILES | viability at 48 h, up to 150 µM [9] [%] | Activity (PC-3 [11]) | viability at 48 h, up to 150 µM [13] [%] | IC50 (PC-3 [14]) [µM] | viability at 48 h, up to 150 µM [15] [%] | Retention_time (Putative nitroreductase [22]) [min] | Retention_time (Putative nitroreductase [23]) [min] | IC50 (Hep 3B2) [µM] | half-life [24] [h] | further results
1 | NC(=O)c1cc(N(CCCl)CCCl)c([N+](=O)[O-])cc1[N+](=O)[O-] |  |  |  |  |  |  |  |  |  | fold change (FC) [1]: 1.89; Kcat (Putative nitroreductase [2]): 0.8 s⁻¹; Km [3]: 82.4 µM; Km [4]: 2500 µM; Kcat/Km (Putative nitroreductase [5]): 9350 M⁻¹ s⁻¹; Kcat/Km [6]: 10560 M⁻¹ s⁻¹
2 | O=C(c1ccc([N+](=O)[O-])cc1)N1CCCCC1 | > 80 | Non-Toxic | > 80 | 0.00181 | > 80 |  |  |  |  | Retention_time (Putative nitroreductase [7]): 14 min; Retention_time (Putative nitroreductase [8]): 17.81 min; half-life at 100 µM [10]: < 1.2 min; Retention_time (Putative nitroreductase [12]): 18.22 min; Retention_time (Putative nitroreductase [16]): 15.99 min; solubility [17]: Soluble; half-life [18]: < 1.5 h; Retention_time (Putative nitroreductase [19]): 22.3 min
3 | CC(=O)Nc1cc([N+](=O)[O-])cc([N+](=O)[O-])c1 | > 80 | Non-Toxic | > 80 | 10.7 | > 80 |  |  |  |  | half-life [20]: < 6 min; Retention_time (Putative nitroreductase [21]): 14.4 min
4 | CCCCN(CCCC)c1c([N+](=O)[O-])cc(C(=O)Nc2ccc([N+](=O)[O-])cc2)cc1[N+](=O)[O-] | < 50 |  | < 50 |  | < 50 | 31.96 | 26.5 | 30.9 | < 1.56 | 
5 | CN(C)c1c([N+](=O)[O-])cc(C(=O)Nc2ccc(Cl)cc2)cc1[N+](=O)[O-] | < 50 |  | < 50 |  | 51 to 80 | 25.86 | 19.22 | 120 | < 3.15 | 
